The source of these data is publication PMC9089348 (ACS Omega, 2022).

Common to all, as to type: cell-based
Data set [1] deals with CaV1.3 LTCCs expressed in HEK293 cells (Rattus norvegicus, UniProt P27732). Kind of data set: Automated planar whole-cell patch-clamp recording, CaV1.3. Particulars: HEK293, read-out: % Inhibition (10 μM) CaV1.3. Summed up: (§1)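 HEK293 lines stably expressing the channel plus Kir2.1, grown in DMEM/10% FBS at 37 °C, 5% CO2, moved to 28 °C the day before. Automated whole-cell recording at room temperature; bath (mM) 120 NaCl, 20 CsCl, 10 BaCl2, pH 7.4; CsF-based internal. Current read at 0 mV, 250 ms into step from −60 mV, before and after compound or vehicle; only CdCl2 (5 mM)-sensitive current analysed, no leak subtraction.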
Background: The patch-clamp technique gives a direct electrical read-out from membranes.

Data set [2] concerns the target CaV1.2 L-type calcium channel (Homo sapiens, UniProt Q13936). The experiment in a line: Automated planar whole-cell patch-clamp recording, CaV1.2. Particulars: pH 7.4. Summed up:
as §1

Data set [3] has as its target CaV1.2 LTCCs expressed in HEK293 cells (Homo sapiens, UniProt Q13936). The data set is described as above. An outline of the steps:
as §1

As a reminder, the inhibition is how much of the control response was suppressed. For orientation: IC50 means the point on the concentration scale where inhibition reaches its midpoint. A high value points to lower potency.

CaV1.2 L-type calcium channel, sequence (Q13936 whole entry): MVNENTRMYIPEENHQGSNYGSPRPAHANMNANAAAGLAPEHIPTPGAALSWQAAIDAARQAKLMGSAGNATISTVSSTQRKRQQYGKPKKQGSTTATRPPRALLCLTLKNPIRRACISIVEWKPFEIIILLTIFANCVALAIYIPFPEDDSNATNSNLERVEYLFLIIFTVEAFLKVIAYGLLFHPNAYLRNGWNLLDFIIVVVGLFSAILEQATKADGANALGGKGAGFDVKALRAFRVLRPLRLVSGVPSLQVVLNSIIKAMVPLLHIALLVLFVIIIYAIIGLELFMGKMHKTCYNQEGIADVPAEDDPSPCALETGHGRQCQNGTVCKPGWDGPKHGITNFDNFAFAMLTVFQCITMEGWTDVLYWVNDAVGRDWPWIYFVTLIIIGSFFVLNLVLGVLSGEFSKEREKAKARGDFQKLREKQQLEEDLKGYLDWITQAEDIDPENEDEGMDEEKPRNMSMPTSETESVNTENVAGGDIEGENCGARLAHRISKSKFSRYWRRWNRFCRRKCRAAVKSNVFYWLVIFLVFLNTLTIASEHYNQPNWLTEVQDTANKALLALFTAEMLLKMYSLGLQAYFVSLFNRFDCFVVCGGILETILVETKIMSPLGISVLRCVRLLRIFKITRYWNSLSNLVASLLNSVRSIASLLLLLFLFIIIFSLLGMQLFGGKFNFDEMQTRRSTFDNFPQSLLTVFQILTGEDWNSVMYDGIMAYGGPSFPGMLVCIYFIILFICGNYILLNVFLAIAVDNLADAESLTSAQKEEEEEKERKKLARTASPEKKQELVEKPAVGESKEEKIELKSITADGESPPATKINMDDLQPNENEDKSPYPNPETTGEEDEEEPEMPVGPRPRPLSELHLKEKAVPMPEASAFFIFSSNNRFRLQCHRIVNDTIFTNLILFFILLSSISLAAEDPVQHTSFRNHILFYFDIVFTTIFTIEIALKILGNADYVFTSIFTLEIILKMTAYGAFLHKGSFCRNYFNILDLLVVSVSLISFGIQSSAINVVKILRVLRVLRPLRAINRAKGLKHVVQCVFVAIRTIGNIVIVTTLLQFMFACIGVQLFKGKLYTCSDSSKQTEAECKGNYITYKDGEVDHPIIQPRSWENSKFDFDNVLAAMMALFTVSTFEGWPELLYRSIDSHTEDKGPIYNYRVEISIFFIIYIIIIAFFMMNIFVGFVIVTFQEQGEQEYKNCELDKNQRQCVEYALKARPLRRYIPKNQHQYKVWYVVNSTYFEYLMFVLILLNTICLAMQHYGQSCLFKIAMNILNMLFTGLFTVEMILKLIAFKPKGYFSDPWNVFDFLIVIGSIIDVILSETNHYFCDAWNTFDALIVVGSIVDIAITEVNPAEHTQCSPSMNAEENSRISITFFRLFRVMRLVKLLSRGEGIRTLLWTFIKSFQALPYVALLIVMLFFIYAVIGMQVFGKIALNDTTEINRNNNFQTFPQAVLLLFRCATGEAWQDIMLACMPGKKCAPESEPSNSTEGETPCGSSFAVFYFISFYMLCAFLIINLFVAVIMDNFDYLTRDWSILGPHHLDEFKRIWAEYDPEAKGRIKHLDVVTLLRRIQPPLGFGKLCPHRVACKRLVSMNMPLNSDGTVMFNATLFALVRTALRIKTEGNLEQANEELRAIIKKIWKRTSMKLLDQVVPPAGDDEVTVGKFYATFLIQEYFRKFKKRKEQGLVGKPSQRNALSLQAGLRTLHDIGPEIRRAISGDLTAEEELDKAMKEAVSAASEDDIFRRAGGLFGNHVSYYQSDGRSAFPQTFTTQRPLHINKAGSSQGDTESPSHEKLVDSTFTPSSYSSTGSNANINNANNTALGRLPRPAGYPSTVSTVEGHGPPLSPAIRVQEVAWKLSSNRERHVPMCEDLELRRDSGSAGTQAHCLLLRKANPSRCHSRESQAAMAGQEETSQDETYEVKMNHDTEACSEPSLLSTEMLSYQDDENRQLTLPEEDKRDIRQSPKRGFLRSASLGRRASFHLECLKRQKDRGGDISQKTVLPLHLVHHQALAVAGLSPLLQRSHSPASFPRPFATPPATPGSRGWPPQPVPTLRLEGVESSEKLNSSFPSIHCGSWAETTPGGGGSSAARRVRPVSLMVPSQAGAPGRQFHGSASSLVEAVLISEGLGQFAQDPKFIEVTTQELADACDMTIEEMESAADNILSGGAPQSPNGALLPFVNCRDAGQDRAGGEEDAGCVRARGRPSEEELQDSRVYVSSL
CaV1.2 L-type calcium channel, sequence (P54284 whole entry partner): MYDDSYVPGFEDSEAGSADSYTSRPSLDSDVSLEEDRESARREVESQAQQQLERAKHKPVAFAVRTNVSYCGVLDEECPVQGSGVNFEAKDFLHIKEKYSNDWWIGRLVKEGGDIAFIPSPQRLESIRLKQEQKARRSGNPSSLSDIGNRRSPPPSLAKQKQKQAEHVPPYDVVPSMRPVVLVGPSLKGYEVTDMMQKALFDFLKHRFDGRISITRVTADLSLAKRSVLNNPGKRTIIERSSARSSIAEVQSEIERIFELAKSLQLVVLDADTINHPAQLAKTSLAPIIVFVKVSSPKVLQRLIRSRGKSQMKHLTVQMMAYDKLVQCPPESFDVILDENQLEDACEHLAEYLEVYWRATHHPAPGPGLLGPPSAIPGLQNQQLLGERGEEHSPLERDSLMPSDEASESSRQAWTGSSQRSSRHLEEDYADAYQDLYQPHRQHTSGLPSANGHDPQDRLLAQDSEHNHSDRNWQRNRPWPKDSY
CaV1.2 L-type calcium channel, sequence (P54289 25-946 partner limits assumed): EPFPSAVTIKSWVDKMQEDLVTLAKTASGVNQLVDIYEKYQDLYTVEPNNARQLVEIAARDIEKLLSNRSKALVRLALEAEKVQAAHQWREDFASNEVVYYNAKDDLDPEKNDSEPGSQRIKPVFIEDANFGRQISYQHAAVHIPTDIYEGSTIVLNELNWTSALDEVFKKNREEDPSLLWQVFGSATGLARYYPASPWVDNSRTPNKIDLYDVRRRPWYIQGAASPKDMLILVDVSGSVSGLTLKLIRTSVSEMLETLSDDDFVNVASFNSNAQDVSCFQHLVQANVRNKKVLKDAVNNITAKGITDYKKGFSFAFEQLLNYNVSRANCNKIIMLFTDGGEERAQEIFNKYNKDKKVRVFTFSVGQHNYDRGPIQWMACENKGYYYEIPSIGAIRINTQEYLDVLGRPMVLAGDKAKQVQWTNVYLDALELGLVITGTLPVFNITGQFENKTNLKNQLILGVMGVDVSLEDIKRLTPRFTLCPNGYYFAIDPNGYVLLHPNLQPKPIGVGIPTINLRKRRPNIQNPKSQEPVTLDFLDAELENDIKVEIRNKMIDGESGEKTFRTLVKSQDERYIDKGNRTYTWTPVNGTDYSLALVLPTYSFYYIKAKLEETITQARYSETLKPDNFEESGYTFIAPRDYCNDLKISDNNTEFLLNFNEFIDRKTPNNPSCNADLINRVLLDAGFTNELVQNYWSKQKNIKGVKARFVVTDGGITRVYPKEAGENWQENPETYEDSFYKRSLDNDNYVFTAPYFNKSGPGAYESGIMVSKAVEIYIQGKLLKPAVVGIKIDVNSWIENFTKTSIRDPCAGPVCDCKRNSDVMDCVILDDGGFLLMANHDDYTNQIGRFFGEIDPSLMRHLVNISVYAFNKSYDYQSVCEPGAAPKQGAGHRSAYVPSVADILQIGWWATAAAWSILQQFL
CaV1.2 L-type calcium channel, sequence (P54289 947-1103 partner limits assumed): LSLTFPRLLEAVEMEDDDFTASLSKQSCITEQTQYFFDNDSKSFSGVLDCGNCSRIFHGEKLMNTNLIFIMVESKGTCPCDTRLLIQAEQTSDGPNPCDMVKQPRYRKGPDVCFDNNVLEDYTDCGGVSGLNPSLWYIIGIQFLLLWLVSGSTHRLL
CaV1.2 LTCCs expressed in HEK293 cells, sequence (Q13936 whole entry): as the sequence (Q13936 whole entry) above
CaV1.2 LTCCs expressed in HEK293 cells, sequence (P54284 whole entry partner): as the sequence (P54284 whole entry partner) above
CaV1.2 LTCCs expressed in HEK293 cells, sequence (P54289 25-946 partner limits assumed): as the sequence (P54289 25-946 partner limits assumed) above
CaV1.2 LTCCs expressed in HEK293 cells, sequence (P54289 947-1103 partner limits assumed): as the sequence (P54289 947-1103 partner limits assumed) above

On to `O=C1C(c2cccc([N+](=O)[O-])c2)C(=O)N(C2CCCC2)C(=O)N1CCCCc1cccc(Cl)c1` (centres unmarked) [14a, 1-(4-(3-Chlorophenyl)butyl)-3-cyclopentyl-5-(3-nitrophenyl)pyrimidine-2,4,6(1H,3H,5H)-trione], for which the inhibition at 10 µM came out at 76.9% in data set [1] and 72.7% in data set [2]. Moreover, the IC50 in data set [3] was determined as 3.72 µM.
With `O=C1C(c2cccc(C(F)(F)F)c2)C(=O)N(CCc2cccc(Cl)c2)C(=O)N1CCCc1ccc(Cl)cc1` (centres unmarked) [14b, 1-(3-Chlorophenethyl)-3-(3-(4-chlorophenyl)propyl)-5-(3-(trifluoromethyl)phenyl)pyrimidine-2,4,6(1H,3H,5H)-trione], the inhibition at 10 µM in data set [1] was determined as 95.6%; in data set [2], 98.8%.
As to `O=C1C(c2cccc(C(F)(F)F)c2)C(=O)N(CCc2cccc(Cl)c2)C(=O)N1CCCc1cccc(Cl)c1` (centres unmarked) [14c, 1-(3-Chlorophenethyl)-3-(3-(3-chlorophenyl)propyl)-5-(3-(trifluoromethyl)phenyl)pyrimidine-2,4,6(1H,3H,5H)-trione], the inhibition at 10 µM in data set [1] was found to be 97.3%; in data set [2], 99.2%.
As to `O=C1C(c2cccc(C(F)(F)F)c2)C(=O)N(CCc2cccc(Cl)c2)C(=O)N1CCCc1ccc(C(F)(F)F)cc1` (centres unmarked) [14d, 1-(3-Chlorophenethyl)-5-(3-(trifluoromethyl)phenyl)-3-(3-(4-(trifluoromethyl)phenyl)propyl)pyrimidine-2,4,6(1H,3H,5H)-trione], the inhibition at 10 µM in data set [1] stood at 93.1%; in data set [2], 81.2%. This compound also showed an IC50 in data set [3] of 4.53 µM.
Take `O=C1C(c2cccc(C(F)(F)F)c2)C(=O)N(CCc2cccc(Cl)c2)C(=O)N1CCCCc1ccc(Cl)cc1` (centres unmarked) [14e, 1-(3-Chlorophenethyl)-3-(4-(4-chlorophenyl)butyl)-5-(3-(trifluoromethyl)phenyl)pyrimidine-2,4,6(1H,3H,5H)-trione]: the inhibition at 10 µM in data set [1] was determined as 93.8%; in data set [2], 96.1%. In data set [3], this compound registered an IC50 of 2.41 µM.
As for `O=C1C(c2cccc(C(F)(F)F)c2)C(=O)N(CCc2cccc(Cl)c2)C(=O)N1CCCCc1cccc(Cl)c1` (centres unmarked) [14f, 1-(3-Chlorophenethyl)-3-(4-(3-chlorophenyl)butyl)-5-(3-(trifluoromethyl)phenyl) pyrimidine-2,4,6(1H,3H,5H)-trione], the inhibition at 10 µM in data set [1] is 79.8%; in data set [2] it was 100%.
On to `O=C1C(c2cccc(C(F)(F)F)c2)C(=O)N(CCc2cccc(Cl)c2)C(=O)N1CCCCc1ccc(C(F)(F)F)cc1` (centres unmarked) [14g, 1-(3-Chlorophenethyl)-5-(3-(trifluoromethyl)phenyl)-3-(4-(4-(trifluoromethyl)phenyl)butyl)pyrimidine-2,4,6(1H,3H,5H)-trione], for which the inhibition at 10 µM in data set [1] was found to be 82.8%; in data set [2], 88.2%.
